Compound activity (PubChem)
OX1R antag-1 – blocks the human orexin 1 receptor | O43613 | OX1R-expressing cells, FRET antagonist read-out | inhibition, % at 6.6 µM | hit rate 1.8% among 330,000; in the data active = inhibition mostly above about 38%, no sharp cut-off; inactive = mostly below about 40%
TAAR1 ag – agonists of human TAAR1. AID 624467. CHO RD-HGA16 TAAR1, Fluo-8 calcium fluorescence; vehicle wells 0%, saturating PEA agonist 100%. activation, % at 3 µM. hit rate 0.99% among 360,000. Q96RJ0;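 active = activation above the mean activation of all test compounds in the run plus 3 SD, cut at about 38% in these data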
Target sequence (Q96RJ0 whole entry, looked up): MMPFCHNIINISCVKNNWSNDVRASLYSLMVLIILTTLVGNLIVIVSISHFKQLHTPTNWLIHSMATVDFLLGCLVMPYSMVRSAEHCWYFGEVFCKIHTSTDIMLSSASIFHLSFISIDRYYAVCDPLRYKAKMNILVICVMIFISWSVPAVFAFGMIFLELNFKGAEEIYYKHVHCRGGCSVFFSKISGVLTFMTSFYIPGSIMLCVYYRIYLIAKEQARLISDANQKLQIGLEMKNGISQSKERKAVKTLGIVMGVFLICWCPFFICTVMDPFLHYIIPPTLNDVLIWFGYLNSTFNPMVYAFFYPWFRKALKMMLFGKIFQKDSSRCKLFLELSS
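test system = CHO RD-HGA16 cells carrying human TAAR1 plus Gα16 | schedule = 17-24 h seeding, 75 min 37 °C dye, 30 min RT | compound dosing = 3 µM single concentration | control set = DMSO and PEA EC100 | replicates = n 1 | signal = Fluo-8 fluorescence, 5 s baseline then 140 s kinetic read | measure = percent activation vs PEA EC100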
GPR7 antagonist – antagonists of human GPR7 (neuropeptides B/W receptor 1) | inhibition, % at 4.4 µM | GPR7-expressing cells, fluorescence antagonist assay | hit rate 1.1% among 290,000 | AID 1861 | P48145; in the data active = inhibition above about 16%, passing the limit was not always enough;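 also: cells stimulated with the agonist NPW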
Target sequence (P48145 whole entry, looked up): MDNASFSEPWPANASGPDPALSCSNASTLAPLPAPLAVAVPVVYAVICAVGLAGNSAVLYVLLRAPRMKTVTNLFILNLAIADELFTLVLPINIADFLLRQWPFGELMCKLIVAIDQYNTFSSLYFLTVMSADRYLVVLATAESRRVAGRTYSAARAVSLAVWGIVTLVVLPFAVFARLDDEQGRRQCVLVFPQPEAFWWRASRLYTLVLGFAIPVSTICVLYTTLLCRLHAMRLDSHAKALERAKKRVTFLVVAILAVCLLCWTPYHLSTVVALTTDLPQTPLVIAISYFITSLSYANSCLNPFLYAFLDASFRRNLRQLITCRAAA
CHO parental Ca – signal in parental CHO cells, OX1R antagonist counter-screen; parental CHO-K1, ATP-induced calcium, Fluo-8 fluorescence; inhibition, % at 5.6 µM; hit rate 0.63% among 330,000; AID 463079;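 active = inhibition above that plate's mean sample inhibition plus 3 SD, cut at about 26% in these data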
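Measured by: calcium-sensitive Fluo-8 fluorescence / Test system: CHO parental line / Controls: ATP-challenged DMSO wells low, unchallenged DMSO wells high / Measure: % inhibition / Compound: single nominal dose of 5.6 µM per compound / Replicates: single well per compound, no replicates / Reagent: ATP as calcium-mobilizing challenge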
TAAR1 antag – antagonists of human TAAR1; Q96RJ0; hit rate 1.5% among 360,000; inhibition, % at 3 µM; CHO RD-HGA16 TAAR1, Fluo-8 calcium fluorescence, antagonist; AID 624466;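 active = inhibition above a per-plate cutoff, the mean inhibition of test compounds on that plate plus 3 SD, cut at about 49% in these data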
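Assay system: CHO-derived RD-HGA16 cells stably expressing human TAAR1 plus Gα16. Timing: 140 s kinetic read after compound, 140 s after agonist. Technique: kinetic Fluo-8 calcium fluorescence measurement. Measure: % inhibition of agonist calcium response.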
OX1R antag-2 – blocks the human orexin 1 receptor. O43613. CHO/OX1R cells, Fluo-8 calcium fluorescence, orexin A. inhibition, % at 5 µM. hit rate 0.43% among 330,000;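 active = inhibition above its plate's threshold, mean inhibition of all tested compounds on the plate plus 3 SD, cut at about 37% in these data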
Of the large screens only hits and unclear results are named; the others gave an inactive call. An excerpt weighted towards active compounds, which were near 4.6% of everything screened.

CCOC(=O)c1snc2c(=O)[nH]cnc12	OX1R antag-1 42
COc1ccc(S(=O)(=O)NC(=O)C2(C)CCN2C(=O)CC2CCCC2)cc1 (configuration not stated)	none (no result: OX1R antag-1, GPR7 antagonist, CHO parental Ca, OX1R antag-2)
COc1ccc(OC)c(N(C(=O)c2ccco2)C(C(=O)NC2CCCC2)c2ccc(N3CCOCC3)cc2)c1 (configuration not stated)	none
CCCCNC(=O)c1ccc2c(c1)S(=O)(=O)c1ccccc1C2=O	none (no result: OX1R antag-1, CHO parental Ca, OX1R antag-2)
COc1cccc(-c2cc(C(F)(F)F)n3ncc(C(=O)O)c3n2)c1	OX1R antag-1 51
O=C(/C=C/Nc1ccccc1)c1ccc(Oc2ncccn2)cc1	TAAR1 ag 43
O=C(O)c1cnn2c(C(F)(F)F)cc(-c3ccco3)nc12	OX1R antag-1 49
Cc1cc(N)n(Cc2ccc(Cl)cc2)n1	OX1R antag-1 39.2
Cc1c(O)ccc(/C=N/Nc2nc(-c3cccnc3)nc3ccccc23)c1O	TAAR1 antag 74.5
CCN(CC)C(=O)c1ccc(Cc2cn(C)c3ccccc23)nc1	none (no result: OX1R antag-1, GPR7 antagonist, CHO parental Ca, OX1R antag-2)
Cc1ccc(S(=O)(=O)CC(N)=O)cc1	CHO parental Ca 70
COc1ccccc1-c1oc2ccccc2c1C#CC1(N)CCCCC1	TAAR1 ag 38 (no result: GPR7 antagonist)
CCCc1c(-c2ccccc2)ncn1Cc1ccccc1OC	none (no result: OX1R antag-1, GPR7 antagonist, CHO parental Ca, OX1R antag-2)
O=C(/C=C/c1ccc(Br)cc1)c1ccc(NC2=NCCCS2)cc1	GPR7 antagonist 51.6
Cc1ccc2c(CN3CCN(Cc4ccc5c(c4)OCO5)CC3)cc(=O)oc2c1C	none
S=c1[nH]cc(-c2ccc(Cl)cc2)n1Cc1ccccc1	CHO parental Ca 93
COc1ccc(-c2nc(S(=O)(=O)c3ccccc3)c(N3CCN(C)CC3)o2)cc1	none (no result: OX1R antag-1, GPR7 antagonist, CHO parental Ca, OX1R antag-2)
O=C(Nc1cccc(C(F)(F)F)c1)c1csc(-c2ccncc2)n1	none
Cc1ccc(-c2cc(C(F)F)n3ncc(C(=O)N4CCN5CCCC5C4)c3n2)cc1 (configuration not stated)	none
COc1ccc2sc3c(=O)[nH]c4ccccc4c3c2c1	none
O=C(Nc1ccc(Oc2ccccc2)cc1)C1CCN(c2c3c(nc4ncnn24)CCC3)CC1	CHO parental Ca 49, TAAR1 antag 57, OX1R antag-2 36
COc1ccc(-c2csc(NC(=O)CCn3cnc4ccccc4c3=O)n2)cc1OC	TAAR1 antag 55.2
COC(=O)c1ccc(NC(=S)NC(=O)c2c(-c3ccccc3)noc2C)cc1	none
COc1ccccc1CNc1ncnc2sccc12	OX1R antag-1 47, CHO parental Ca 41
CCC(CNc1cc(OC)cc2cccnc12)NC1CCCCC1 (configuration not stated)	OX1R antag-1 57.6
Cc1cc(NC(=O)Cc2ccccc2)c2ccccc2n1	CHO parental Ca 33
Cc1ccc(S(=O)(=O)NCCC(=O)NCCOc2ccccc2)cc1	none (no result: OX1R antag-1, GPR7 antagonist, CHO parental Ca, OX1R antag-2)
O=c1[nH]c(/C=C\c2ccc(O)c(Cl)c2)nc(O)c1[N+](=O)[O-]	OX1R antag-1 51.3
O=C(c1cc(-c2ccccn2)nc2ccccc12)N1CCN(c2ncccn2)CC1	none
CC(C)C[C@H](NC(=O)N1CC(=O)Nc2ccccc21)C(=O)N[C@H](Cc1c[nH]c2ccccc12)C(=O)O	none
O=C(NCC1CCCN1S(=O)(=O)c1cccs1)c1cccc(Cl)c1 (configuration not stated)	OX1R antag-1 53 (no result: GPR7 antagonist)
CN(NS(=O)(=O)c1ccccc1)c1nc2ccccc2nc1C(F)(F)F	none
CCNc1ccc(S(=O)(=O)N2CCOCC2)cc1NCC(=O)Nc1cccc(Br)c1	TAAR1 antag 53 (no result: OX1R antag-1, GPR7 antagonist, CHO parental Ca, OX1R antag-2)
COc1ccc(S(=O)(=O)N2CCSC2c2ccc(OC)c(OC)c2)cc1 (configuration not stated)	none
CCCN1CCCC[C@H]1C(=O)Nc1c(C)cccc1C	none (no result: GPR7 antagonist)
CC(=O)c1ccc(-c2nnc(CCC(=O)N(C)Cc3cccc4cnccc34)o2)s1	OX1R antag-1 35
O=C1c2ccccc2-c2onc3ccc(Oc4ccccc4)c1c23	TAAR1 ag 43.2, TAAR1 antag 66.8
CCOC(=O)C1CCN(C(=O)COc2ccc(Br)cc2Br)CC1	none
Cc1ccc(-c2cc(N)n(Cc3ccc(Cl)cc3)n2)cc1	none
Cc1cc(C(F)F)n2ncc(C(=O)NCc3ccccc3)c2n1	none
c1ccc2c(c1)OCC(CNc1ncnc3sccc13)O2 (configuration not stated)	CHO parental Ca 68
CC(C)NC(=O)N[C@H]1C=C[C@H](CC(=O)NCc2ccc(Oc3ccccc3)cc2)O[C@@H]1CO	none (no result: OX1R antag-1, GPR7 antagonist, CHO parental Ca, OX1R antag-2)
CC1CCCCN1C(=O)CCS(=O)(=O)c1cccc2nonc12 (configuration not stated)	OX1R antag-1 71
Cc1cccc(NS(=O)(=O)c2nnc(NC(=O)c3cccc(C)c3)s2)c1	OX1R antag-1 63.3
CCOC1=C2CN(S(=O)(=O)c3ccc(C)cc3)C(c3ccccc3)CC2N(S(=O)(=O)c2ccc(C)cc2)C(c2ccc(Br)cc2)C1 (configuration not stated)	none (no result: OX1R antag-1, GPR7 antagonist, CHO parental Ca, OX1R antag-2)
CSCCC(NC(=O)c1ccc([N+](=O)[O-])cc1Cl)C(=O)OCC(=O)NC1CCCC(C)C1C (configuration not stated)	none
